Source: ChEMBL document CHEMBL1687761

How the values were obtained:
[1] = test system: CO/N=C(\C(=O)N[C@@H]1C(=O)N2C(C(=O)O)=C(COC(C)=O)CS[C@H]12)c1csc(N)n1; assay: (§1) Ratio of Kcat to Km for Escherichia coli BL21(DE3) wild-type VIM-2 beta-lactamase by spectrophotometer
[2] = test system: CC(=O)OCC1=C(C(=O)O)N2C(=O)[C@@H](NC(=O)Cc3cccs3)[C@H]2SC1; assay: as §1
[3] = test system: CO/N=C(\C(=O)N[C@@H]1C(=O)N2C(C(=O)[O-])=C(C[N+]3(C)CCCC3)CS[C@H]12)c1csc(N)n1; assay: as §1
[4] = test system: C[C@@H](O)[C@H]1C(=O)N2C(C(=O)O)=C(SCCNC=N)C[C@H]12; assay: as §1
[5] = test system: CC(C)(O/N=C(\C(=O)N[C@@H]1C(=O)N2C(C(=O)[O-])=C(C[n+]3ccccc3)CS[C@H]12)c1csc(N)n1)C(=O)O; assay: (§2) Activity of Escherichia coli BL21(DE3) wild-type VIM-2 beta-lactamase by spectrophotometer
[6] = test system: CO/N=C(\C(=O)N[C@@H]1C(=O)N2C(C(=O)O)=C(COC(C)=O)CS[C@H]12)c1csc(N)n1; assay: as §2
[7] = test system: CO/N=C(\C(=O)N[C@@H]1C(=O)N2C(C(=O)[O-])=C(C[N+]3(C)CCCC3)CS[C@H]12)c1csc(N)n1; assay: as §2
[8] = test system: C[C@@H](O)[C@H]1C(=O)N2C(C(=O)O)=C(S[C@@H]3CN[C@H](C(=O)N(C)C)C3)[C@H](C)[C@H]12; assay: as §2
[9] = test system: C[C@@H](O)[C@H]1C(=O)N2C(C(=O)O)=C(SCCNC=N)C[C@H]12; assay: as §2
[10] = test system: CC(C)(O/N=C(\C(=O)N[C@@H]1C(=O)N2C(C(=O)[O-])=C(C[n+]3ccccc3)CS[C@H]12)c1csc(N)n1)C(=O)O; assay: (§3) Activity of Escherichia coli XL1-Blue wild-type VIM-2 beta-lactamase by spectrophotometer
[11] = test system: CO/N=C(\C(=O)N[C@@H]1C(=O)N2C(C(=O)O)=C(COC(C)=O)CS[C@H]12)c1csc(N)n1; assay: as §3
[12] = test system: CO/N=C(\C(=O)N[C@@H]1C(=O)N2C(C(=O)[O-])=C(C[N+]3(C)CCCC3)CS[C@H]12)c1csc(N)n1; assay: as §3
[13] = test system: C[C@@H](O)[C@H]1C(=O)N2C(C(=O)O)=C(S[C@@H]3CN[C@H](C(=O)N(C)C)C3)[C@H](C)[C@H]12; assay: as §3
[14] = test system: C[C@@H](O)[C@H]1C(=O)N2C(C(=O)O)=C(SCCNC=N)C[C@H]12; assay: as §3
[15] = test system: O=C(Cc1cccs1)N[C@@H]1C(=O)N2C(C(=O)O)=C(/C=C/c3ccc([N+](=O)[O-])cc3[N+](=O)[O-])CS[C@H]12; assay: (§4) Ratio of Kcat to Km for Escherichia coli XL1-Blue wild-type VIM-2 beta-lactamase by spectrophotometer
[16] = test system: CO[C@@]1(NC(=O)Cc2cccs2)C(=O)N2C(C(=O)O)=C(COC(N)=O)CS[C@@H]21; assay: as §4
[17] = test system: CO/N=C(\C(=O)N[C@@H]1C(=O)N2C(C(=O)O)=C(COC(C)=O)CS[C@H]12)c1csc(N)n1; assay: as §4
[18] = test system: CC(=O)OCC1=C(C(=O)O)N2C(=O)[C@@H](NC(=O)Cc3cccs3)[C@H]2SC1; assay: as §4
[19] = test system: CO/N=C(\C(=O)N[C@@H]1C(=O)N2C(C(=O)[O-])=C(C[N+]3(C)CCCC3)CS[C@H]12)c1csc(N)n1; assay: as §4
[20] = test system: C[C@@H](O)[C@H]1C(=O)N2C(C(=O)O)=C(SCCNC=N)C[C@H]12; assay: as §4
[21] = test system: CO/N=C(\C(=O)N[C@@H]1C(=O)N2C(C(=O)[O-])=C(C[N+]3(C)CCCC3)CS[C@H]12)c1csc(N)n1; assay: (§5) Ratio of Kcat to Km for Escherichia coli BL21(DE3) VIM-2 W87F mutant beta-lactamase by spectrophotometer
[22] = test system: C[C@@H](O)[C@H]1C(=O)N2C(C(=O)O)=C(SCCNC=N)C[C@H]12; assay: as §5
[23] = test system: CO/N=C(\C(=O)N[C@@H]1C(=O)N2C(C(=O)[O-])=C(C[N+]3(C)CCCC3)CS[C@H]12)c1csc(N)n1; assay: (§6) Activity of Escherichia coli BL21(DE3) VIM-2 W87F mutant beta-lactamase by spectrophotometer
[24] = test system: C[C@@H](O)[C@H]1C(=O)N2C(C(=O)O)=C(SCCNC=N)C[C@H]12; assay: as §6
Escherichia coli [25] = assay: Activity of Escherichia coli XL1-Blue wild-type IMP-1 beta-lactamase by spectrophotometer
Escherichia coli [26] = assay: Activity of Escherichia coli XL1-Blue VIM-2 A64W mutant beta-lactamase by spectrophotometer
In short: (§7)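 Mutant enzyme expressed in E. coli BL21(DE3) in autoinducing ZYP-5052 medium. Purified by anion exchange at pH 7.2, then high-resolution anion exchange at pH 9.2, plus gel filtration in 50 mM HEPES-50 μM ZnSO4 pH 7.5 where needed. Identity confirmed by tryptic peptide mass fingerprint. Steady-state kinetics on β-lactam substrates were run under the conditions used for wild-type VIM-2.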

Escherichia coli [27] = assay: Ratio of Kcat to Km for Escherichia coli XL1-Blue VIM-2 A64W mutant beta-lactamase by spectrophotometer; in short: as §7
Escherichia coli [28] = assay: Ratio of Kcat to Km for Escherichia coli XL1-Blue wild-type IMP-1 beta-lactamase by spectrophotometer
Escherichia coli [29] = assay: Activity of Escherichia coli XL1-Blue IMP-1 W64A mutant beta-lactamase by spectrophotometer
Escherichia coli [30] = assay: Ratio of Kcat to Km for Escherichia coli XL1-Blue IMP-1 W64A mutant beta-lactamase by spectrophotometer

**Q.** With “Metallo-beta-lactamase (Escherichia coli) (from UniProt Q5U7L7)” as the molecule, how does the kcat/Km [1] read?
**A.** Its kcat/Km is 5.8e+06 M⁻¹ s⁻¹.

**Q.** What about the kcat/Km [2] of the same molecule?
**A.** The kcat/Km was 1.2e+07 M⁻¹ s⁻¹.

**Q.** And the kcat/Km [3]?
**A.** Its kcat/Km is 100000 M⁻¹ s⁻¹.

**Q.** What about the kcat/Km [4] of the same molecule?
**A.** Its kcat/Km is 3.8e+06 M⁻¹ s⁻¹.

**Q.** And the Km [5]?
**A.** The Km was 72 µM.

**Q.** What about the Km [6] of the same molecule?
**A.** Its Km is 12 µM.

**Q.** What about the kcat [6] of the same molecule?
**A.** The kcat was 70 s⁻¹.

**Q.** And the Km [7]?
**A.** Its Km is > 400 µM.

**Q.** And the kcat [7]?
**A.** Its kcat is > 40 s⁻¹.

**Q.** What about the Km [8] of the same molecule?
**A.** Its Km is 2 µM.

**Q.** What about the kcat [8] of the same molecule?
**A.** The kcat was 5 s⁻¹.

**Q.** What about the Km [9] of the same molecule?
**A.** The Km was 9 µM.

**Q.** And the kcat [9]?
**A.** Its kcat is 34 s⁻¹.

**Q.** What about the Km [10] of the same molecule?
**A.** The Km was 72 µM.

**Q.** What about the Km [11] of the same molecule?
**A.** Its Km is 12 µM.

**Q.** What about the kcat [11] of the same molecule?
**A.** The kcat was 70 s⁻¹.

**Q.** And the Km [12]?
**A.** The Km was > 400 µM.

**Q.** And the kcat [12]?
**A.** Its kcat is > 40 s⁻¹.

**Q.** And the Km [13]?
**A.** The Km was 2 µM.

**Q.** And the kcat [13]?
**A.** Its kcat is 5 s⁻¹.

**Q.** And the Km [14]?
**A.** The Km was 9 µM.

**Q.** And the kcat [14]?
**A.** The kcat was 34 s⁻¹.

**Q.** And the kcat/Km [15]?
**A.** The kcat/Km was 4.3e+07 M⁻¹ s⁻¹.

**Q.** And the kcat/Km [16]?
**A.** The kcat/Km was 1.2e+06 M⁻¹ s⁻¹.

**Q.** And the kcat/Km [17]?
**A.** The kcat/Km was 5.8e+06 M⁻¹ s⁻¹.

**Q.** And the kcat/Km [18]?
**A.** The kcat/Km was 1.2e+07 M⁻¹ s⁻¹.

**Q.** What about the kcat/Km [19] of the same molecule?
**A.** Its kcat/Km is 100000 M⁻¹ s⁻¹.

**Q.** And the kcat/Km [20]?
**A.** Its kcat/Km is 3.8e+06 M⁻¹ s⁻¹.

**Q.** Which results are given for “Metallo-beta-lactamase (Escherichia coli) (from UniProt Q5U7L7) W87F”?
**A.** kcat/Km [21]: 48000 M⁻¹ s⁻¹; kcat/Km [22]: 3.7e+06 M⁻¹ s⁻¹; Km [23]: > 450 µM; kcat [23]: > 20 s⁻¹; Km [24]: 6 µM; kcat [24]: 22 s⁻¹

**Q.** Which results are given for CC(=O)OCC1=C(C(=O)O)N2C(=O)[C@@H](NC(=O)Cc3cccs3)[C@H]2SC1?
**A.** Km (Escherichia coli [25]): 5 µM; kcat (Escherichia coli [25]): 32 s⁻¹; Km (Escherichia coli [26]): 6 µM; kcat (Escherichia coli [26]): 135 s⁻¹; kcat/Km (Escherichia coli [27]): 2.2e+07 M⁻¹ s⁻¹; kcat/Km (Escherichia coli [28]): 6.4e+06 M⁻¹ s⁻¹; Km (Escherichia coli [29]): > 500 µM; kcat (Escherichia coli [29]): > 250 s⁻¹; kcat/Km (Escherichia coli [30]): 310000 M⁻¹ s⁻¹

**Q.** What does the source list for CC(C)(O/N=C(\C(=O)N[C@@H]1C(=O)N2C(C(=O)[O-])=C(C[n+]3ccccc3)CS[C@H]12)c1csc(N)n1)C(=O)O?
**A.** Km (Escherichia coli [25]): 44 µM; kcat (Escherichia coli [25]): 8 s⁻¹; Km (Escherichia coli [26]): 40 µM; kcat (Escherichia coli [26]): 0.7 s⁻¹; kcat/Km (Escherichia coli [27]): 18000 M⁻¹ s⁻¹; kcat/Km (Escherichia coli [28]): 180000 M⁻¹ s⁻¹

**Q.** How did the Km (Escherichia coli [25]) turn out when C[C@@H](O)[C@H]1C(=O)N2C(C(=O)O)=C(S[C@@H]3CN[C@H](C(=O)N(C)C)C3)[C@H](C)[C@H]12 was run?
**A.** Its Km is 10 µM.

**Q.** And the kcat (Escherichia coli [25])?
**A.** The kcat was 5 s⁻¹.

**Q.** And the Km (Escherichia coli [26])?
**A.** Its Km is 2 µM.

**Q.** And the kcat (Escherichia coli [26])?
**A.** Its kcat is 6 s⁻¹.

**Q.** What about the kcat/Km (Escherichia coli [27]) of the same molecule?
**A.** Its kcat/Km is 3e+06 M⁻¹ s⁻¹.

**Q.** And the kcat/Km (Escherichia coli [28])?
**A.** The kcat/Km was 500000 M⁻¹ s⁻¹.

**Q.** For CO/N=C(\C(=O)N[C@@H]1C(=O)N2C(C(=O)O)=C(COC(C)=O)CS[C@H]12)c1csc(N)n1, which Km (Escherichia coli [25]) is on record?
**A.** The Km was 2.8 µM.

**Q.** What about the kcat (Escherichia coli [25]) of the same molecule?
**A.** The kcat was 13.4 s⁻¹.

**Q.** What about the Km (Escherichia coli [26]) of the same molecule?
**A.** Its Km is 7 µM.

**Q.** And the kcat (Escherichia coli [26])?
**A.** Its kcat is 26 s⁻¹.

**Q.** And the kcat/Km (Escherichia coli [27])?
**A.** The kcat/Km was 3.7e+06 M⁻¹ s⁻¹.

**Q.** What about the kcat/Km (Escherichia coli [28]) of the same molecule?
**A.** The kcat/Km was 4.8e+06 M⁻¹ s⁻¹.

**Q.** What about the Km (Escherichia coli [29]) of the same molecule?
**A.** Its Km is 61 µM.

**Q.** What about the kcat (Escherichia coli [29]) of the same molecule?
**A.** Its kcat is 98 s⁻¹.

**Q.** What about the kcat/Km (Escherichia coli [30]) of the same molecule?
**A.** The kcat/Km was 1.5e+06 M⁻¹ s⁻¹.
